High-throughput results (PubChem)
KCNK3 block = human KCNK3 channel inhibitors, primary screen, CHO cells, FluxOR thallium flux, B-score; B-score at 10 µM; AID 602410, 2012; actives 0.84% (n = 340,000); FluxOR fluorescence; stronger effect = lower value; Potassium channel subfamily K member 3 (Homo sapiens), O14649;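 active = B-score under library mean minus 4 SD, starting fluorescence ratio at most library mean plus 5 SD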;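 note: more negative B-score means stronger inhibition of thallium flux through KCNK3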
Target sequence (O14649 whole entry, looked up): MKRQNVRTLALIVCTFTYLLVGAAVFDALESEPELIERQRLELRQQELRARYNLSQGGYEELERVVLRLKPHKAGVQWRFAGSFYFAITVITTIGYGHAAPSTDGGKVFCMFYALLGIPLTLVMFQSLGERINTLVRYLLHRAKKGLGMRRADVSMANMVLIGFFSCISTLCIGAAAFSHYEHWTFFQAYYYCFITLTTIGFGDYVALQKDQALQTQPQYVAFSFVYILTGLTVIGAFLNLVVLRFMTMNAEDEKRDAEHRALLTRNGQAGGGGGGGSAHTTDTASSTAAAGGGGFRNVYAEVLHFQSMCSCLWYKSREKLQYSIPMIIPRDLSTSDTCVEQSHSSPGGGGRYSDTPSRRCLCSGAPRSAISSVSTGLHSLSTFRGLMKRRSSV
Kir21 inh = inhibitors of mouse Kir2.1 inward-rectifier potassium channel; actives 0.85% (n = 310,000); Inward rectifier potassium channel 2 (Mus musculus), P35561; HEK293-Kir2.1, FluxOR thallium flux fluorescence; stronger effect = lower value; B-score at 10 µM;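 active = fluorescence ratio B-score at or below minus 3 SD of library scores, with starting-brightness B-score within 2 SD, cut at about -4.2 in these data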;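 note: channel flux triggered by added potassium and thallium sulfate stimulus; B-score of peak minus minimum fluorescence over baseline after thallium stimulus; more negative B-score means stronger Kir2.1 block with less thallium influx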
hERG protect = hERG rescue from dofetilide block, primary screen, cell-based, CHO-hERG, FluxOR thallium flux, dofetilide IC70 | Voltage-gated inwardly rectifying potassium channel KCNH2 (Homo sapiens), Q12809 | activation (rescue from dofetilide block), less the hit threshold, % at 10 µM | dofetilide IC70 present | actives 0.51% (n = 310,000);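 active = activation above the mean of controls blocked by dofetilide plus 5 SD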;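 note: thallium influx through hERG after potassium depolarization seen as dye fluorescence rise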
KCNQ1 act = potentiators or activators of KCNQ1 channel, primary screen, cell-based, thallium flux, high-throughput; Potassium voltage-gated channel subfamily KQT member 1 (Homo sapiens), P51787; CHO-K1 KCNQ1, thallium flux FluxOR fluorescence; stronger effect = higher value; B-score at 10 µM; actives 0.35% (n = 310,000); AID 2648, 2010;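 active = fluorescence ratio B-score, a plate-corrected score, at least three library SD, with initial intensity B-score within 5 SD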
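assay system = CHO-K1 cells stably expressing KCNQ1 | medium = assay buffer, equal DMSO in all wells | timing = 37 °C overnight plating, 90-min dark dye load, 20-min compound pretreatment | measured by = kinetic FluxOR thallium fluorescence, 10-s 1-Hz baseline, 110-s post-stimulus read | measure = fluorescence change relative to baseline, converted to B score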
KCNK9 inh = KCNK9 potassium channel inhibitors, primary screen, HEK293 cells, thallium flux; Potassium channel subfamily K member 9 (Homo sapiens), Q9NPC2; FluxOR thallium flux fluorescence; stronger effect = lower value; B-score at 10 µM; actives 1.2% (n = 310,000); AID 488922, 2010;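 active = ratio B-score over 3 SD below the library mean, with starting fluorescence within 5 SD of its mean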;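 note: negative B-score means less thallium flux so channel inhibition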
KCNQ1 inh = inhibitors of human KCNQ1 channel, primary screen, cell-based, thallium flux, high-throughput; actives 1.3% (n = 310,000); Potassium voltage-gated channel subfamily KQT member 1 (Homo sapiens), P51787; CHO-K1 KCNQ1, FluxOR thallium flux fluorescence; stronger effect = higher value; B-score at 10 µM;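 active = compounds whose thallium flux B-score, printed positive for inhibition, exceeds three library SD while starting fluorescence stays within three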;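 note: channel opened by potassium depolarization with thallium stimulus after 20 min compound exposure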
KCNK9 block conf = KCNK9 potassium channel inhibitors, confirmation, HEK293 cells, thallium flux, duplicate; shares compounds with KCNK9 inh; FluxOR thallium flux fluorescence; inhibition, % at 10 µM; actives 43% (n = 4,900); AID 492992, 2010;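 active = thallium signal inhibited by more than 5 SD of the compound-free buffer control wells, on both duplicate plates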;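 note: 0% = assay buffer control wells without compound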
Kir2-1 spec = mouse Kir2.1 channel inhibition, confirmation, selectivity assay for KCNK9 modulator project, cell-based, HEK293, thallium flux; inhibition, % at 10 µM; AID 492993, 2010; actives 4% (n = 4,900); Kir2.1 cells, FluxOR thallium flux fluorescence; shares compounds with KCNK9 inh;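 active = thallium signal drop more than 5 SD beyond the mean of the no-compound control wells, seen in both duplicate plates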;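 note: signal is fluorescence rise after thallium addition divided by baseline fluorescence; plate controls were assay buffer only for no effect and full block by chlorpromazine control for full effect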
KCNK9 uninduced = thallium flux in non-induced HEK293 cells, confirmation, counter-screen for KCNK9 inhibitor project, cell-based, second counter screen, non-induced KCNK9-HEK293; shares compounds with KCNK9 inh; FluxOR thallium flux; inhibition, % at 10 µM; actives 40% (n = 4,900);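 active = thallium signal drop beyond 5 SD of the untreated control mean, on both duplicate plates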;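 note: plate controls were buffer only IC0 wells for no effect and SID17386958 at its maximal inhibitory level for full effect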
Starred values were filed as active, the others as inactive; i = inactive; x = no result given. A selection: hits, their analogues and other compounds. The true share with any hit is near 3.8%.

SMILES	KCNK3 block	Kir21 inh	hERG protect	KCNQ1 act	KCNK9 inh	KCNQ1 inh	KCNK9 block conf	Kir2-1 spec	KCNK9 uninduced
Fc1ccc(C(c2nnnn2Cc2ccccc2)N2CCSCC2)cc1 (centres undefined)	i	-0.33	-4	i	i	i	x	x	x
Oc1c(Br)cc(/C=N/n2c(-c3ccccc3)n[nH]c2=S)c(Br)c1O	x	0.34	-10	i	i	i	x	x	x
COc1ccc(C(=O)CSc2ccc(-c3ccc(C)cc3)nn2)cc1	i	0.76	-4	i	i	i	i	i	i
O=C(NNc1c2ccccc2nc2ccccc12)c1ccccc1O	i	0	-11	i	i	i	x	x	x
N#CC1=C2SCN(c3ccccc3)CN2C(=O)CC1c1ccccc1Cl (centres undefined)	i	0.65	-7	i	i	i	i	i	i
O=C(CCC(=O)c1cccs1)OCc1nc2ccccc2s1	i	1.1	-7	i	i	i	x	x	x
O=C(Nc1cccc([N+](=O)[O-])c1)C1CCN(C(=O)Cc2ccccc2)CC1	i	0.21	-13	i	i	i	x	x	x
COc1ccc(-c2noc(C3CCCN(S(=O)(=O)c4cccc(Cl)c4)C3)n2)cc1OC (centres undefined)	i	1.5	-12	i	-8.1*	i	i	i	26%*
OC(CN1CCOCC1)(c1ccccc1)c1ccccn1 (centres undefined)	i	-2.5	-4	i	i	i	x	x	x
CC(C(=O)Nc1ccc(Cl)cc1)N(C)Cc1cccs1 (centres undefined)	i	-0.86	-4	i	-11*	i	56%*	i	25%*
CCCCN(CC)C(=O)CSc1nc2ccccc2c(=O)n1CC1COc2ccccc2O1 (centres undefined)	i	1.4	-18	i	i	i	i	i	i
Cc1onc(-c2c(F)cccc2Cl)c1C(=O)ONC(=O)c1ccccc1	i	-1.2	-7	i	i	i	x	x	x
CC(C)=CCC(C)(C)/C=N/NC(N)=O	i	0.36	-9	i	i	i	x	x	x
Cc1ccc(-c2[nH]ncc2/C=C(\C#N)C(=O)NC2CCCCC2)cc1	i	0.6	-12	i	i	i	i	i	i
COc1ccccc1N1CCN(C(=O)CSc2nc3ccccc3[nH]2)CC1	i	0.96	-11	i	i	i	x	x	x
Cc1c(C)n(CC(O)CN2CCOCC2)c2ccccc12 (centres undefined)	i	1.5	-5	i	i	i	x	x	x
COc1ccc(/C(O)=C2/C(=O)C(=O)N(c3ncccn3)C2c2ccc(F)cc2)cc1 (centres undefined)	i	1.3	-4	i	i	i	x	x	x
COc1ccc(NC(=O)CSCC(=O)Nc2ccc(S(=O)(=O)N3CCCCC3)cc2)cc1	i	-0.35	-8	i	i	i	x	x	x
COc1ccc(S(=O)(=O)n2ccc(C(C)Oc3ccc(-c4ccccc4)c(F)c3)n2)cc1 (centres undefined)	i	-0.56	-9	i	-11*	i	61%*	i	40%*
CCOC(=O)CNC(=O)C12CC3CC(C1)CC(c1ccc(C)cc1)(C3)C2	i	0.3	-20	i	i	i	i	i	i
CCOC(=O)Cn1c(=NC(=O)CSC(C)=O)sc2cc(F)ccc21	i	-0.19	-13	i	-8.6*	i	63%*	i	33%*
CCOC(=O)c1c(-c2ccc(-c3ccccc3)cc2)csc1NC(=O)C1C2CCC(O2)C1C(=O)O (centres undefined)	i	0.68	-9	i	i	i	i	i	i
COc1cc(C(=O)Nc2cc3c(cc2N2CCCCC2)n(C)c(=O)n3C)cc(OC)c1OC	i	0.2	-7	i	-20*	i	67%*	i	i
Cn1nnnc1SCc1ccc(C(=O)Nc2nccs2)cc1	i	0.04	-16	i	i	i	x	x	x
CC(C)CSc1nc(N2CCOCC2)c2c(c1C#N)CC(C)(C)SC2	i	x	x	x	x	x	x	x	x
SMILES	KCNK3 block	Kir21 inh	hERG protect	KCNQ1 act	KCNK9 inh	KCNQ1 inh	KCNK9 block conf	Kir2-1 spec	KCNK9 uninduced
O=[N+]([O-])c1cccc(OCCN2CCC(Cc3ccccc3)CC2)c1	i	-1.2	-16	i	i	7*	i	i	i
O=C1C=C(c2ccc(Oc3ccccc3)cc2)C[C@@H](c2ccc(F)cc2)C1	i	x	x	x	x	x	x	x	x
Clc1ccc(CO/N=C/c2c(-c3ccccc3)nc3n2CCS3)c(Cl)c1	i	-0.56	-15	i	-9.7*	i	i	i	28%*
c1ccc2oc(-c3csc(NCC4CCCO4)n3)cc2c1 (centres undefined)	i	0.38	-7	i	i	i	i	i	i
COc1ccc(C(=O)NC(=S)Nc2ccc(CN3CCOCC3)cc2)cc1Cl	i	0.94	-14	i	i	i	i	i	i
Cc1c(N2C(=O)/C(=C\c3cccc4ccccc34)SC2=S)c(=O)n(-c2ccccc2)n1C	-9.4*	-0.26	-6	i	i	i	i	i	i
CSc1ccc(C(=O)C2CCCN(C(=O)c3ccsc3)C2)cc1 (centres undefined)	i	1.2	-14	i	i	i	i	i	i
